Experimental data as given in ChEMBL document CHEMBL4680287, “Ibrexafungerp: An orally active β-1,3-glucan synthesis inhibitor” (Bioorg Med Chem Lett, 2021).
≈ marks a conversion by molar mass, not a printed value.

What was measured:
Aspergillus fumigatus [1] = test: Antifungal activity against Aspergillus fumigatus MF5668 infected in DBA/2N mouse assessed as mean survival time at 12.5 mg/kg, ip bid administered for 7 days starting from 15 to 30 mins post infection and measured up to 21 days; type: functional; conditions: time 7 day
Outline: (§1)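 DBA/2N mice were challenged IV with A. fumigatus MF5668 at 6.7 x 10^5 CFU/mouse, then dosed IP twice daily for 7 days. Survival was followed over a 21-day model, and mean survival time in days was recorded per dose group. A sham-treated control group was run alongside.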

Candida albicans [2] = test: Antifungal activity against Candida albicans MY1055 infected in DBA/2 mouse model of disseminated candidiasis assessed as reduction in fungal burden in kidney by measuring log change in colony forming units at 12.5 mg/kg, ip bid for 7 days by TOKA; type: functional; conditions: time 7 day
Outline: (§2)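 Murine disseminated candidiasis model (TOKA) in mice challenged with C. albicans MY1055 at 2.44 x 10^4 CFU/mouse. Dosed PO, or IP where stated. Kidneys collected aseptically 7 days after challenge and CFUs/g counted. Change in log CFU/g is relative to sham-treated controls; significance by two-tailed t test. Clearance is the percentage of kidneys below the detection limit.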

Candida albicans [3] = test: Antifungal activity against Candida albicans MY1055 infected in DBA/2 mouse model of disseminated candidiasis assessed as reduction in fungal burden in kidney by measuring log change in colony forming units at 6.25 mg/kg, po bid for 7 days by TOKA; type: functional; conditions: time 7 day; outline: as §2
Aspergillus fumigatus [4] = test: Antifungal activity against Aspergillus fumigatus MF5668 infected in DBA/2N mouse assessed as mouse survival at 6.25 mg/kg, ip bid administered for 7 days starting from 15 to 30 mins post infection and measured up to 21 days relative to control; type: functional; conditions: 168 h, time 7 day
Outline: (§3)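 DBA/2N mice were infected IV with A. fumigatus MF5668 (6.7 x 10^5 CFU/mouse) and treated IP bid for 7 days. Percent survival per dose group was scored at the end of the 21-day survival model and compared with the sham-treated control group.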

[5] = Oral bioavailability in rhesus monkey; type: ADME, organism-based, Macaca mulatta; conditions: in vivo
Outline: (§4)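 Oral bioavailability calculated as oral AUC normalized to the IV dose, divided by the IV AUC.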

Candida albicans [6] = test: Antifungal activity against Candida albicans MY1055 assessed as reduction in fungal growth in presence of 50% mouse serum; type: functional
Outline: (§5)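 Broth microdilution per CLSI protocols in RPMI medium. Read-out is the MIC, the lowest concentration completely inhibiting fungal growth. Run without serum and with added serum.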

[7] = Inhibition of beta-1,3-glucan synthase in Candida albicans MY1055 microsomal membrane assessed as inhibition of TCA-insoluble material formation using UDP-[3H]-glucose as substrate incubated for 2 hrs in presence of GTP by radioactivity-based assay; type: microsomes, Microsome
Outline: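 GS IC50 measured using Candida albicans MY1055 microsomal membrane fragments as the enzyme source.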

Candida parapsilosis [8] = test: Antifungal activity against Candida parapsilosis ATCC 22019 assessed as fungal growth inhibition; type: functional; conditions: Lodderomyces parapsilosis, read-out: MIC100
Candida parapsilosis [9] = test: Antifungal activity against Candida parapsilosis ATCC 22019 assessed as reduction in fungal growth; type: functional; conditions: Lodderomyces parapsilosis
Candida tropicalis [10] = test: Antifungal activity against Candida tropicalis MY1012 assessed as reduction in fungal growth; type: functional
Aspergillus fumigatus [11] = test: Antifungal activity against Aspergillus fumigatus MF5668 infected in DBA/2N mouse assessed as mean survival time at 1.56 mg/kg, ip bid administered for 7 days starting from 15 to 30 mins post infection and measured up to 21 days; type: functional; conditions: time 7 day; outline: as §1
Aspergillus fumigatus [12] = test: Antifungal activity against Aspergillus fumigatus MF5668 infected in ip dosed DBA/2N mouse assessed as 90% mouse survival administered bid administered for 7 days starting from 15 to 30 mins post infection and measured up to 21 days; type: functional; conditions: 168 h, time 7 day
[13] = Dose normalized AUC in po dosed rat; type: ADME, organism-based; conditions: in vivo
Candida albicans [14] = test: Antifungal activity against Candida albicans MY1055 assessed as fungal growth inhibition measured after 24 hrs by liquid microdilution method; type: functional; outline: as §5
[15] = Half life in mouse; type: ADME, organism-based; conditions: in vivo
Aspergillus fumigatus [16] = test: Antifungal activity against Aspergillus fumigatus MF5668 infected in DBA/2N mouse assessed as mouse survival at 1.56 mg/kg, ip bid administered for 7 days starting from 15 to 30 mins post infection and measured up to 21 days relative to control; type: functional; conditions: 168 h, time 7 day; outline: as §3
Candida albicans [17] = test: Antifungal activity against Candida albicans MY1055 infected in ip dosed DBA/2 mouse model of disseminated candidiasis assessed as reduction in fungal burden in kidney administered bid for 7 days by TOKA; type: functional; conditions: 168 h, time 7 day; outline: as §2
[18] = Clearance in dog; type: ADME, Canis lupus familiaris; conditions: in vivo
Candida albicans [19] = test: Antifungal activity against Candida albicans MY1055 assessed as fungal growth inhibition measured after 24 hrs in presence of 50% mouse serum by liquid microdilution method; type: functional; outline: as §5
Aspergillus fumigatus [20] = test: Antifungal activity against Aspergillus fumigatus MF5668 infected in DBA/2N mouse assessed as mouse survival at 3.125 mg/kg, ip bid administered for 7 days starting from 15 to 30 mins post infection and measured up to 21 days relative to control; type: functional; conditions: 168 h, time 7 day; outline: as §3
[21] = Dose normalized AUC in po dosed dog; type: ADME, organism-based, Canis lupus familiaris; conditions: in vivo
Candida albicans [22] = test: Antifungal activity against Candida albicans MY1055 infected in DBA/2 mouse model of disseminated candidiasis assessed as reduction in fungal burden in kidney by measuring log change in colony forming units at 12.5 mg/kg, po bid for 7 days by TOKA; type: functional; conditions: time 7 day; outline: as §2
[23] = Oral bioavailability in dog; type: ADME, organism-based, Canis lupus familiaris; conditions: in vivo; outline: as §4
Aspergillus fumigatus [24] = test: Antifungal activity against Aspergillus fumigatus MF5668 assessed inhibition of fungal growth by measuring morphological changes measured after 24 hrs by microscopy; type: functional; conditions: read-out: MEC
Outline: (§6)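 Microdilution per CLSI protocols in RPMI medium. Read-out is the minimum effective concentration (MEC). Run without serum and with 50% human serum.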

Candida albicans [25] = test: Antifungal activity against Candida albicans MY1055 assessed as fungal growth inhibition in presence of 50% mouse serum; type: functional; conditions: read-out: MIC100; outline: as §5
Clavispora lusitaniae [26] = test: Antifungal activity against Clavispora lusitaniae MY1396 assessed as reduction in fungal growth; type: functional
Aspergillus fumigatus [27] = test: Antifungal activity against Aspergillus fumigatus MF5668 infected in DBA/2N mouse assessed as mean survival time at 6.25 mg/kg, ip bid administered for 7 days starting from 15 to 30 mins post infection and measured up to 21 days; type: functional; conditions: time 7 day; outline: as §1
Nakaseomyces glabratus [28] = test: Antifungal activity against Candida glabrata MY1381 assessed as reduction in fungal growth; type: functional
[29] = Oral bioavailability in mouse; type: ADME, organism-based; conditions: in vivo; outline: as §4
[30] = Half life in dog; type: ADME, Canis lupus familiaris; conditions: in vivo
Aspergillus fumigatus [31] = test: Antifungal activity against Aspergillus fumigatus MF5668 infected in ip dosed DBA/2N mouse assessed as 50% mouse survival administered bid administered for 7 days starting from 15 to 30 mins post infection and measured up to 21 days; conditions: 168 h
Pichia kudriavzevii [32] = test: Antifungal activity against Candida krusei ATCC 6258 assessed as fungal growth inhibition; type: functional; conditions: read-out: MIC100
[33] = Dose normalized AUC in po rhesus monkey; type: ADME, organism-based, Macaca mulatta; conditions: in vivo
Clavispora lusitaniae [34] = test: Antifungal activity against Clavispora lusitaniae MY1396 assessed as fungal growth inhibition; type: functional; conditions: read-out: MIC100
Pichia kudriavzevii [35] = test: Antifungal activity against Candida krusei ATCC 6258 assessed as reduction in fungal growth; type: functional
Aspergillus fumigatus [36] = test: Antifungal activity against Aspergillus fumigatus MF5668 infected in DBA/2N mouse assessed as mouse survival at 12.5 mg/kg, ip bid administered for 7 days starting from 15 to 30 mins post infection and measured up to 21 days relative to control; type: functional; conditions: 168 h, time 7 day; outline: as §3
[37] = Clearance in rat; type: ADME; conditions: in vivo
Candida albicans [38] = test: Antifungal activity against Candida albicans MY1055 infected in DBA/2 mouse model of disseminated candidiasis assessed as reduction in fungal burden in kidney by measuring log change in colony forming units at 25 mg/kg, po bid for 7 days by TOKA; type: functional; conditions: time 7 day; outline: as §2
[39] = Oral bioavailability in rat; type: ADME, organism-based; conditions: in vivo; outline: as §4
[40] = Half life in rat; type: ADME; conditions: in vivo
Candida albicans [41] = test: Antifungal activity against Candida albicans MY1055 assessed as reduction in fungal growth; type: functional; outline: as §5
[42] = Clearance in mouse; type: ADME, organism-based; conditions: in vivo
Aspergillus fumigatus [43] = test: Antifungal activity against Aspergillus fumigatus MF5668 assessed inhibition of fungal growth by measuring morphological changes in presence of 50% human serum measured after 24 hrs by microscopy; type: functional; conditions: read-out: MEC; outline: as §6
[44] = Clearance in rhesus monkey; type: ADME, Macaca mulatta; conditions: in vivo
[45] = Half life in rhesus monkey; type: ADME, Macaca mulatta; conditions: in vivo
[46] = Dose normalized AUC in po dosed mouse; type: ADME, organism-based; conditions: in vivo
Candida tropicalis [47] = test: Antifungal activity against Candida tropicalis MY1012 assessed as fungal growth inhibition; type: functional; conditions: read-out: MIC100
Nakaseomyces glabratus [48] = test: Antifungal activity against Candida glabrata MY1381 assessed as fungal growth inhibition; type: functional; conditions: read-out: MIC100
Aspergillus fumigatus [49] = test: Antifungal activity against Aspergillus fumigatus MF5668 infected in DBA/2N mouse assessed as mean survival time at 3.125 mg/kg, ip bid administered for 7 days starting from 15 to 30 mins post infection and measured up to 21 days; type: functional; conditions: time 7 day; outline: as §1

## CC(C)[C@@H](C)[C@@]1(C)CC[C@]2(C)[C@H]3CC[C@@H]4[C@@]5(COC[C@@]4(C)[C@@H](OC[C@](C)(N)C(C)(C)C)[C@H](n4ncnc4-c4ccncc4)C5)C3=CC[C@@]2(C)[C@@H]1C(=O)O [IBREXAFUNGERP]
Aspergillus fumigatus [1]
  MST: 19.4 days
Candida albicans [2]
  Activity: -3.99 deltalog10CFU
Candida albicans [3]
  Activity: -2.2 deltalog10CFU
Aspergillus fumigatus [4]
  survival at 6.25 mg/kg: 90%
[5]
  bioavailability: 16%
Candida albicans [6]
  MIC50: 0.25 µg/mL
[7]
  IC50: 1 ng/mL
Candida parapsilosis [8]
  MIC: 0.5 µg/mL (≈ 0.685 µM)
Candida parapsilosis [9]
  MIC50: < 0.03 µg/mL
Candida tropicalis [10]
  MIC50: 1 µg/mL (≈ 1.37 µM)
Aspergillus fumigatus [11]
  MST: 5.1 days
Aspergillus fumigatus [12]
  ED90: 8.9 mg/kg
[13]
  AUC/dose: 0.69 µM·kg·h/mg
Candida albicans [14]
  MIC: 0.06 µg/mL (≈ 0.0822 µM)
[15]
  half-life: 264 min
Aspergillus fumigatus [16]
  survival at 1.56 mg/kg: 0%
Candida albicans [17]
  ED99: 0.84 mg/kg
[18]
  clearance: 4 mL/min/kg
Candida albicans [19]
  MIC: 0.5 µg/mL
Aspergillus fumigatus [20]
  survival at 3.125 mg/kg: 20%
[21]
  AUC/dose: 1.07 µM·kg·h/mg
Candida albicans [22]
  Activity: -3.2 deltalog10CFU
[23]
  bioavailability: 18%
Aspergillus fumigatus [24]
  minimal effective concentration: < 0.03 µg/mL
Candida albicans [25]
  MIC: 0.5 µg/mL
Clavispora lusitaniae [26]
  MIC50: 1 µg/mL (≈ 1.37 µM)
Aspergillus fumigatus [27]
  MST: 19.2 days
Nakaseomyces glabratus [28]
  MIC50: 1 µg/mL (≈ 1.37 µM)
[29]
  bioavailability: 34%
[30]
  half-life: 678 min
Aspergillus fumigatus [31]
  ED50: 4.5 mg/kg
Pichia kudriavzevii [32]
  MIC: 4 µg/mL (≈ 5.48 µM)
[33]
  AUC/dose: 0.33 µM·kg·h/mg
Clavispora lusitaniae [34]
  MIC: 2 µg/mL (≈ 2.74 µM)
Pichia kudriavzevii [35]
  MIC50: 2 µg/mL (≈ 2.74 µM)
Aspergillus fumigatus [36]
  survival at 12.5 mg/kg: 90%
[37]
  clearance: 8 mL/min/kg
Candida albicans [38]
  Activity: -4.6 deltalog10CFU
[39]
  bioavailability: 23%
[40]
  half-life: 498 min
Candida albicans [41]
  MIC50: < 0.03 µg/mL
[42]
  clearance: 14 mL/min/kg
Aspergillus fumigatus [43]
  minimal effective concentration: 0.25 µg/mL
[44]
  clearance: 11 mL/min/kg
[45]
  half-life: 342 min
[46]
  AUC/dose: 0.59 µM·kg·h/mg
Candida tropicalis [47]
  MIC: 8 µg/mL (≈ 11 µM)
Nakaseomyces glabratus [48]
  MIC: 1 µg/mL (≈ 1.37 µM)
Aspergillus fumigatus [49]
  MST: 12.2 days
